Assay results published in ChEMBL document CHEMBL1125336, “New bronchodilators. 1. 1,5-Substituted 1H-imidazo[4,5-c]quinolin-4(5H)-ones” (J Med Chem, 1992).

Key:
Cavia porcellus [1] = species on record: Cavia porcellus; assay: Inhibition of the Schulz-Dale (SD) reaction-induced contraction in trachea of guinea pig; format: functional
Summary of the method: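 Tracheal zig-zag strips from passively sensitized guinea pigs, equilibrated 1 h in Krebs-Henseleit under 95% O2-5% CO2 at 37 °C. Contraction induced by OA at 10 µg/mL final bath concentration. Drug added cumulatively at 7-min intervals once contraction reached plateau; isotonic recording, relaxation scaled to papaverine maximum. Triplicate curves with 4–5 concentrations; IC50 by logit-log fit.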

Mus musculus = assay: Acute lethal toxicity (minimum lethal dose; MLD, po) in mice.; format: organism-based; details: in vivo
Summary of the method: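 Male dd mice (20–25 g), n = 3 per dose, given compound orally. Deaths observed for 7 days; MLD taken as the dose killing at least one mouse.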

Cavia porcellus [2] = assay: Effect on collapse time of antigen-induced bronchospasm in passively sensitized guinea pigs (at 50 mg/kg, po).MCT for untreated animals is 254+/-18.; format: functional
Cavia porcellus [3] = assay: Effect on collapse time of antigen-induced bronchospasm in passively sensitized guinea pigs (at 25 mg/kg, po).MCT for untreated animals is 254+/-18.; format: functional
Cavia porcellus [4] = assay: Effect on left ventricular dP/dtmax 5(mins) after intravenous administration in anesthetized guinea pigs; format: functional, Heart left ventricle
Summary of the method: (§1)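 Male guinea pigs under pentobarbital (50 mg/kg ip), tracheotomy, room-air ventilation at 60/min, 10 mL/kg. Carotid cannula advanced into the left ventricle to read LVP and LV dP/dtmax; heart rate triggered from LVP. Single 3 mg/kg iv dose via jugular vein. Values are percent of pretreatment, n = 5.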

Cavia porcellus [5] = assay: Effect on heart rate 1(mins) after intravenous administration in anesthetized guinea pigs.; format: functional; summary of the method: as §1
Cavia porcellus [6] = assay: Effect on heart rate 3(mins) after intravenous administration in anesthetized guinea pigs; format: functional; summary of the method: as §1
Cavia porcellus [7] = assay: Effect on heart rate 5(mins) after intravenous administration in anesthetized guinea pigs; format: functional; summary of the method: as §1
Cavia porcellus [8] = species on record: Cavia porcellus; assay: Inhibitory effect on spasmogen (carbachol) induced contraction of guinea pig tracheal strips.; format: functional; details: Trachea
Summary of the method: (§2)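 Zig-zag tracheal strips from normal guinea pigs, equilibrated 1 h in Krebs–Henseleit (95% O2/5% CO2, 37 °C). Contracted with carbachol 3 × 10⁻⁶ mol final, histamine 3 × 10⁻⁵ mol, or LTD4 50 µg/mL. Drug added cumulatively every 7 min after the plateau; isotonic recording. IC50 for 50% relaxation by least-squares regression.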

Cavia porcellus [9] = species on record: Cavia porcellus; assay: Inhibitory effect on spasmogen (histamine) induced contraction of guinea pig tracheal strips.; format: functional; details: Trachea; summary of the method: as §2
Cavia porcellus [10] = species on record: Cavia porcellus; assay: Inhibitory effect on spasmogen (leukotriene, LTD4) induced contraction of guinea pig tracheal strips.; format: functional; details: Trachea; summary of the method: as §2
Cavia porcellus [11] = assay: Effect on left ventricular dP/dtmax 0(mins) after intravenous administration in anesthetized guinea pigs.; format: functional, Heart left ventricle; summary of the method: as §1
Cavia porcellus [12] = assay: Effect on left ventricular dP/dtmax 1(mins) after intravenous administration in anesthetized guinea pigs.; format: functional, Heart left ventricle; summary of the method: as §1
Cavia porcellus [13] = assay: Effect on left ventricular dP/dtmax 3(mins) after intravenous administration in anesthetized guinea pigs; format: functional, Heart left ventricle; summary of the method: as §1
Cavia porcellus [14] = assay: Effect of the compound (intravenous administration) on anaphylactic bronchoconstriction in passively sensitized guinea pigs.; format: functional; details: Lung
Summary of the method: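 Male Hartley guinea pigs (350–450 g) passively sensitized ip with rabbit anti-OA serum 16–24 h before. Urethane anesthesia (1.5 g/kg ip), gallamine 10 mg/kg iv, ventilated 60–70 strokes/min. Konzett–Rössler air overflow after OA challenge 5 mg/kg iv. Compound in PEG 400 diluted with saline, given iv 90 s after challenge. ED50 by linear regression of AUC versus log dose.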

Cavia porcellus [15] = assay: Effect of the compound (peroral administration) on anaphylactic bronchoconstriction in passively sensitized guinea pigs.; format: functional; details: Lung, po
Summary of the method: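 Male Hartley guinea pigs (350–450 g) passively sensitized ip with rabbit anti-OA serum 16–24 h before. Urethane-anesthetized, gallamine-paralysed, ventilated. Air overflow (Konzett–Rössler) after OA 5 mg/kg iv. Compound suspended in 0.3% Tween 80, given orally 1 h before challenge. ED50 by linear regression of AUC versus log dose.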

Cavia porcellus [16] = assay: Effect on heart rate 0(mins) after intravenous administration in anesthetized guinea pigs.; format: functional; summary of the method: as §1
Cavia porcellus [17] = assay: Effect on left ventricular dP/dtmax 5(mins) after intravenous administration in anesthetized guinea pigs after a intravenous administration of 3 mg/kg; format: functional, Heart left ventricle
Summary of the method: (§3)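 Male guinea pigs anesthetized with pentobarbital sodium (50 mg/kg ip), ventilated via tracheotomy with room air (60/min, 10 mL/kg). Left-ventricular cannula via left common carotid to a pressure transducer for LVP and LV dP/dtmax; heart rate triggered by LVP. Drug given iv through the left jugular vein, vehicle PEG 400 diluted with saline. Change expressed as % of pretreatment value; mean ± SEM, n = 5.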

Cavia porcellus [18] = assay: Effect on collapse time of antigen-induced bronchospasm in passively sensitized guinea pigs (at 25 mg/kg, po). MCT for untreated animals is 254+/-18; format: functional
Cavia porcellus [19] = assay: Effect on left ventricular dP/dtmax 0(mins) after intravenous administration in anesthetized guinea pigs after a intravenous administration of 3 mg/kg; format: functional, Heart left ventricle; summary of the method: as §3
Cavia porcellus [20] = assay: Effect on left ventricular dP/dtmax 1(mins) after intravenous administration in anesthetized guinea pigs after a intravenous administration of 3 mg/kg; format: functional, Heart left ventricle; summary of the method: as §3
Cavia porcellus [21] = assay: Effect on left ventricular dP/dtmax 3(mins) after intravenous administration in anesthetized guinea pigs after a intravenous administration of 3 mg/kg; format: functional, Heart left ventricle; summary of the method: as §3
Cavia porcellus [22] = assay: Effect on heart rate 0(mins) after intravenous administration in anesthetized guinea pigs after intravenous administration of 3 mg/kg; format: functional; summary of the method: as §3
Cavia porcellus [23] = assay: Effect on heart rate 1(mins) after intravenous administration in anesthetized guinea pigs after intravenous administration of 3 mg/kg; format: functional; summary of the method: as §3
Cavia porcellus [24] = assay: Effect on heart rate 3(mins) after intravenous administration in anesthetized guinea pigs after intravenous administration of 3 mg/kg; format: functional; summary of the method: as §3
Cavia porcellus [25] = assay: Effect on heart rate 5(mins) after intravenous administration in anesthetized guinea pigs after intravenous administration of 3 mg/kg; format: functional; summary of the method: as §3

Row | Structure (SMILES) | IC50 (Cavia porcellus [1]) [µM] | MLD (Mus musculus) [mg/kg] | further results
1 | CCCCn1c(=O)c2ncn(CCC)c2c2ccccc21 | 3.99 | > 300 | 
2 | CCCCn1cnc2c(=O)n(CCCC)c3ccccc3c21 | 5.47 | > 300 | MCT (Cavia porcellus [2]): 504 s
3 | CCCCn1c(=O)c2nc(S)n(C)c2c2ccccc21 | 8.2 | > 300 | 
4 | CCCCn1c(=O)c2ncn(C)c2c2ccc(Cl)cc21.Cl | 1.52 | > 300 | MCT (Cavia porcellus [2]): 289 s
5 | CCCn1c(=O)c2ncn(C)c2c2ccccc21 | 10.7 | 300 | 
6 | CCCCn1c(=O)c2ncn(C(C)C)c2c2ccccc21 | 2.6 | > 300 | MCT (Cavia porcellus [3]): 425 s
7 | CCCCn1c(=O)c2nc(-c3ccccc3)n(C)c2c2ccccc21 | > 30 |  | 
8 | Cn1c(=O)c2[nH]cnc2n(C)c1=O.Cn1c(=O)c2[nH]cnc2n(C)c1=O.NCCN [AMINOPHYLLINE] | 16.7 |  | LV (Cavia porcellus [4]): 116%; Heart rate (Cavia porcellus [5]): 108%; Heart rate (Cavia porcellus [6]): 105%; Heart rate (Cavia porcellus [7]): 105%; IC50 (Cavia porcellus [8]): 37.7 µM; IC50 (Cavia porcellus [9]): 33.2 µM; IC50 (Cavia porcellus [10]): 23.6 µM; LV (Cavia porcellus [11]): 100%; LV (Cavia porcellus [12]): 125%; LV (Cavia porcellus [13]): 117%; ED50 (Cavia porcellus [14]): 7.8 mg/kg; ED50 (Cavia porcellus [15]): 51.7 mg/kg; Heart rate (Cavia porcellus [16]): 100%
9 | CCCCn1c(=O)c2ncn(CC)c2c2ccccc21 | 4.9 | > 300 | 
10 | C=CCCn1c(=O)c2ncn(C)c2c2ccccc21 | 5.62 | 200 | MCT (Cavia porcellus [2]): 342 s
11 | CCCCn1c(=O)c2ncn(C)c2c2cc(C)ccc21 | 7.97 | > 300 | MCT (Cavia porcellus [2]): 356 s
12 | CCCCn1c(=O)c2nnn(C)c2c2ccccc21 | 1.58 | > 300 | MCT (Cavia porcellus [2]): 296 s
13 | Cn1c(=O)c2nc[nH]c2n(C)c1=O.O [THEOPHYLLINE] | 6.52 |  | MCT (Cavia porcellus [3]): 389 s
14 | CCCCn1c(=O)c2ncn(C)c2c2ccccc21 | 0.25 | > 300 | LV dP/dtmax (Cavia porcellus [17]): 99.4%; MCT (Cavia porcellus [18]): 342 s; LV dP/dtmax (Cavia porcellus [19]): 100%; LV dP/dtmax (Cavia porcellus [20]): 91.6%; IC50 (Cavia porcellus [8]): 27.2 µM; IC50 (Cavia porcellus [9]): 2.12 µM; IC50 (Cavia porcellus [10]): 9.19 µM; LV dP/dtmax (Cavia porcellus [21]): 98.9%; Heart rate (Cavia porcellus [22]): 100%; Heart rate (Cavia porcellus [23]): 98.5%; Heart rate (Cavia porcellus [24]): 101%; Heart rate (Cavia porcellus [25]): 101%; ED50 (Cavia porcellus [14]): 0.42 mg/kg; ED50 (Cavia porcellus [15]): 44.9 mg/kg
15 | Cn1cnc2c(=O)n(C3CCCC3)c3ccccc3c21 | 6.58 | 300 | 

More lines, main results first:

Row | IC50 (Cavia porcellus [1]) [µM] | Structure (SMILES) | MLD (Mus musculus) [mg/kg] | further results
16 | > 30 | CCCCn1c(=O)c2ncn(C)c2c2c(C)cccc21 |  | 
17 | > 30 | CCCCCn1c(=O)c2ncn(C)c2c2ccccc21 |  | 
18 | > 30 | CCCCn1c(=O)c2nc(-c3ccco3)n(C)c2c2ccccc21 |  | 
19 | > 30 | CCCCn1c(=O)c2ncn(-c3ccccc3)c2c2ccccc21 |  | 
20 | > 30 | CCCCn1c(=O)c2ncn(C)c2c2cc(OC)c(OC)cc21 |  | 
21 | > 30 | CCCCn1c(=O)c2nc(O)n(C)c2c2ccccc21 |  | 
22 | > 30 | CCCCn1c2c(c3c(ncn3C)c1=O)CCCC2 |  | 
23 | > 30 | CCCCn1c(=O)c2nc(C)n(C)c2c2ccccc21 |  | 
24 | > 30 | Cn1cnc2c(=O)n(Cc3ccccc3)c3ccccc3c21 |  | 
25 | > 30 | CCCCn1c(=O)c2nc(-c3ccc(Cl)c(Cl)c3)n(C)c2c2ccccc21 |  | 
26 | > 30 | CC(C)Cn1c(=O)c2ncn(C)c2c2ccccc21 |  | 
27 | > 30 | COCCn1c(=O)c2ncn(C)c2c2ccccc21 |  | 
28 | > 30 | Cn1cnc2c(=O)n(Cc3ccco3)c3ccccc3c21 |  | 
29 | > 30 | Cn1cnc2c(=O)n(CC(=O)O)c3ccccc3c21 |  | 
30 | > 30 | Cn1cnc2c(=O)n(C)c3ccccc3c21 |  | 
31 | > 30 | CCCCn1c(=O)c2nc(-c3ccc(OC)cc3)n(C)c2c2ccccc21 |  | 
32 | > 30 | CCn1c(=O)c2ncn(C)c2c2ccccc21 |  | 
33 | > 30 | CCCCn1c(=O)c2ncn(C)c2c2cc(Cl)ccc21 |  | 
34 | > 30 | CCCCn1c(=O)c2ncn(Cc3ccccc3)c2c2ccccc21 |  | 
